Laboratory results reported in ChEMBL document CHEMBL1149273, “Calcitriol derivatives with two different side chains at C-20. II. Diastereoselective syntheses of the metabolically produced 24(R)-hydroxygemini” (J Med Chem, 2004).
Blank lines part the entries; values can stand above or below the molecule they belong to.

Columns and labels:
Kidney = assay: Metabolic stability in rat kidney perfusate; assay type: ADME, tissue-based
Mus musculus [1] = assay: Effect on calcium level in mouse at 1 […] after four diurnal doses; assay type: functional, organism-based
Outline: (§1)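 Mice received four diurnal administrations of drug in Miglyol vehicle, with vehicle-dosed controls, across a series of dose levels. Calcium levels (mg/dL) were then measured and reported with standard errors. The […] was assigned from these calcium levels.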

Mus musculus [2] = assay: Effect on calcium level in mouse at 3 […] after four diurnal doses; assay type: functional, organism-based; outline: as §1
Mus musculus [3] = assay: Effect on calcium level in mouse at 10 […] after four diurnal doses; assay type: functional, organism-based; outline: as §1
[4] = Maximum tolerated dose in mouse; assay type: ADME, organism-based; settings: in vivo
[5] = Inhibition of INFgamma release in MLR cells; assay type: functional, cell-based; settings: Homo sapiens
[6] = Inhibition of INFgamma release in MLR cells relative to calcitriol; assay type: functional, Homo sapiens
Mus musculus [7] = assay: Effect on calcium level in mouse at 0.3 ug/kg after four diurnal doses
Mus musculus [8] = assay: Effect on calcium level in mouse at 30 […] after four diurnal doses; assay type: functional, organism-based; outline: as §1
Mus musculus [9] = assay: Effect on calcium level in mouse at 100 […] after four diurnal doses; assay type: functional, organism-based; outline: as §1

Structure (SMILES): C=C1/C(=C\C=C2/CCC[C@]3(C)[C@@H](C(CCCC(C)(C)O)CCCC(C)(C)O)CC[C@@H]23)C[C@@H](O)C[C@@H]1O
Stability (Kidney): 80%
Calcium level (Mus musculus [1]): 11.1 mg/dL
Calcium level (Mus musculus [2]): 12.3 mg/dL
Calcium level (Mus musculus [3]): 16.7 mg/dL
MTD [4]: < 1 µg/kg
IC50 [5]: 0.004 nM
Ratio IC50 [6]: 0.1

Stability (Kidney): < 50%
Structure (SMILES): C=C1/C(=C\C=C2/CCC[C@]3(C)[C@@H]([C@H](C)CCCC(C)(C)O)CC[C@@H]23)C[C@@H](O)C[C@@H]1O [CALCITRIOL]

Structure (SMILES): C=C1/C(=C\C=C2/CCC[C@]3(C)[C@@H]([C@H](CCCC(C)(C)O)CC[C@@H](O)C(C)(C)O)CC[C@@H]23)C[C@@H](O)C[C@@H]1O
Calcium level (Mus musculus [1]): 9.7 mg/dL
Calcium level (Mus musculus [2]): 9.73 mg/dL
MTD [4]: 3 µg/kg
IC50 [5]: 0.08 nM
Ratio IC50 [6]: 2.5
Calcium level (Mus musculus [7]): 9.6 mg/dL

Structure (SMILES): C=C1/C(=C\C=C2/CCC[C@]3(C)[C@@H]([C@@H](CCCC(C)(C)O)CC[C@@H](O)C(C)(C)O)CC[C@@H]23)C[C@@H](O)C[C@@H]1O
Calcium level (Mus musculus [1]): 9.73 mg/dL
Calcium level (Mus musculus [2]): 9.63 mg/dL
MTD [4]: 3 µg/kg
IC50 [5]: 0.579 nM
Ratio IC50 [6]: 18
Calcium level (Mus musculus [7]): 9.8 mg/dL

Structure (SMILES): CC(C)(O)CCC[C@@H](CC[C@@H](O)C(C)(C)O)[C@H]1CC[C@H]2/C(=C/C=C3C[C@@H](O)C[C@H](O)C3)CCC[C@]12C
Calcium level (Mus musculus [1]): 9.53 mg/dL
Calcium level (Mus musculus [2]): 9.9 mg/dL
Calcium level (Mus musculus [3]): 9.43 mg/dL
Calcium level (Mus musculus [8]): 9.43 mg/dL
Calcium level (Mus musculus [9]): 9.57 mg/dL
MTD [4]: > 100 µg/kg
IC50 [5]: 3.86 nM
Ratio IC50 [6]: 160

Structure (SMILES): CC(C)(O)CCCC(CCCC(C)(C)O)[C@H]1CC[C@H]2/C(=C/C=C3C[C@@H](O)C[C@H](O)C3)CCC[C@]12C
Stability (Kidney): 80%
Calcium level (Mus musculus [2]): 10 mg/dL
Calcium level (Mus musculus [3]): 12.5 mg/dL
Calcium level (Mus musculus [8]): 16.5 mg/dL
MTD [4]: 3 µg/kg
IC50 [5]: 0.044 nM
Ratio IC50 [6]: 1.8

Structure (SMILES): CC(C)(O)CCC[C@H](CC[C@@H](O)C(C)(C)O)[C@H]1CC[C@H]2/C(=C/C=C3C[C@@H](O)C[C@H](O)C3)CCC[C@]12C
Calcium level (Mus musculus [1]): 9.63 mg/dL
Calcium level (Mus musculus [2]): 9.37 mg/dL
Calcium level (Mus musculus [3]): 9.57 mg/dL
Calcium level (Mus musculus [8]): 9.77 mg/dL
Calcium level (Mus musculus [9]): 10.8 mg/dL
MTD [4]: 30 µg/kg
IC50 [5]: 0.781 nM
Ratio IC50 [6]: 31
